# ChEMBL document CHEMBL5550111, “Design, synthesis and biological evaluation of aryloxy thiophosphoramidate triesters of anticancer nucleoside analogues” (Bioorg Med Chem, 2024)
# Tests used:
# [1] = Cytotoxicity against human ACHN-luc2 cells assessed as inhibition of cell viability incubated for 72 hrs by MTS assay; format: functional, cell-based; conditions: ACHN-luc2, 72 h
# Procedure, shortened: (§1)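 Cells seeded at 0.5 to 100 × 10^3 per well the day before treatment, then exposed for 72 h to 9 serial concentrations (3.16-fold dilutions, top 198 μM), in duplicate. MTS added for a final 4 h at 37 °C and absorbance read. IC50 is the concentration giving 50% loss of viability. MI% is the maximum inhibition over the tested range.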
# [2] = Cytotoxicity against human T24/83 cells assessed as maximum inhibition of cell viability upto 198 uM incubated for 72 hrs by MTS assay relative to control; format: functional; conditions: up to 198 µM
# Procedure, shortened: (§2)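 Cells seeded at 0.5 to 100 × 10^3 per well the day before drug addition, then exposed to compound for 72 h. MTS added afterwards, with a further 4 h at 37 °C, and absorbance read. Tested in duplicate at 9 serial 3.16-fold dilutions, top concentration 198 μM. MI% is the maximum inhibition of viability across the tested range.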
# [3] = test system: A498; experiment: Cytotoxicity against human A498 cells assessed as inhibition of cell viability incubated for 72 hrs by MTS assay; format: functional, cell-based; conditions: A498, 72 h; procedure, shortened: as §1
# [4] = test system: COLO 205; experiment: Cytotoxicity against human COLO 205 cells assessed as inhibition of cell viability incubated for 72 hrs by MTS assay; format: functional, cell-based; conditions: COLO 205, 72 h; procedure, shortened: as §1
# [5] = test system: KG-1; experiment: Cytotoxicity against human KG-1 cells assessed as inhibition of cell viability incubated for 72 hrs by MTS assay; format: functional, cell-based; conditions: KG-1, 72 h; procedure, shortened: as §1
# [6] = test system: HT-29; experiment: Cytotoxicity against human HT-29 cells assessed as inhibition of cell viability incubated for 72 hrs by MTS assay; format: functional, cell-based; conditions: HT-29, 72 h; procedure, shortened: as §1
# [7] = test system: PC-3; experiment: Cytotoxicity against human PC-3 cells assessed as inhibition of cell viability incubated for 72 hrs by MTS assay; format: functional, cell-based; conditions: PC-3, 72 h; procedure, shortened: as §1
# [8] = test system: HL-60; experiment: Cytotoxicity against human HL-60 cells assessed as maximum inhibition of cell viability upto 198 uM incubated for 72 hrs by MTS assay relative to control; format: functional; conditions: up to 198 µM; procedure, shortened: as §2
# [9] = test system: 5637; experiment: Cytotoxicity against human 5637 cells assessed as inhibition of cell viability incubated for 72 hrs by MTS assay; format: functional, cell-based; conditions: Homo sapiens, 5637, 72 h; procedure, shortened: as §1
# [10] = test system: MIA PaCa-2; experiment: Cytotoxicity against human MIA PaCa-2 cells assessed as inhibition of cell viability incubated for 72 hrs by MTS assay; format: functional, cell-based; conditions: MIA PaCa-2, 72 h; procedure, shortened: as §1
# [11] = Cytotoxicity against human T24/83 cells assessed as inhibition of cell viability incubated for 72 hrs by MTS assay; format: functional, cell-based; conditions: T24/83, 72 h; procedure, shortened: as §1
# [12] = test system: HL-60; experiment: Cytotoxicity against human HL-60 cells assessed as inhibition of cell viability incubated for 72 hrs by MTS assay; format: functional, cell-based; conditions: HL-60, 72 h; procedure, shortened: as §1
# [13] = test system: COLO 205; experiment: Cytotoxicity against human COLO 205 cells assessed as maximum inhibition of cell viability upto 198 uM incubated for 72 hrs by MTS assay relative to control; format: functional; conditions: up to 198 µM; procedure, shortened: as §2
# [14] = test system: MDA-MB-231; experiment: Cytotoxicity against human MDA-MB-231 cells assessed as inhibition of cell viability incubated for 72 hrs by MTS assay; format: functional, cell-based; conditions: MDA-MB-231, 72 h; procedure, shortened: as §1
# [15] = test system: MCF7; experiment: Cytotoxicity against human MCF7 cells assessed as maximum inhibition of cell viability upto 198 uM incubated for 72 hrs by MTS assay relative to control; format: functional; conditions: up to 198 µM; procedure, shortened: as §2
# [16] = test system: HT-29; experiment: Cytotoxicity against human HT-29 cells assessed as maximum inhibition of cell viability upto 198 uM incubated for 72 hrs by MTS assay relative to control; format: functional; conditions: up to 198 µM; procedure, shortened: as §2
# [17] = test system: K562; experiment: Cytotoxicity against human K562 cells assessed as inhibition of cell viability incubated for 72 hrs by MTS assay; format: functional, cell-based; conditions: K562, 72 h; procedure, shortened: as §1
# [18] = test system: RL; experiment: Cytotoxicity against human RL cells assessed as maximum inhibition of cell viability upto 198 uM incubated for 72 hrs by MTS assay relative to control; format: functional; conditions: up to 198 µM; procedure, shortened: as §2
# [19] = test system: CAKI-2; experiment: Cytotoxicity against human CAKI-2 cells assessed as inhibition of cell viability incubated for 72 hrs by MTS assay; format: functional, cell-based; conditions: CAKI-2, 72 h; procedure, shortened: as §1
# [20] = test system: MOLT-4; experiment: Cytotoxicity against human MOLT-4 cells assessed as maximum inhibition of cell viability upto 198 uM incubated for 72 hrs by MTS assay relative to control; format: functional; conditions: up to 198 µM; procedure, shortened: as §2
# [21] = test system: PC-3; experiment: Cytotoxicity against human PC-3 cells assessed as maximum inhibition of cell viability upto 198 uM incubated for 72 hrs by MTS assay relative to control; format: functional; conditions: up to 198 µM; procedure, shortened: as §2
# [22] = test system: RL; experiment: Cytotoxicity against human RL cells assessed as inhibition of cell viability incubated for 72 hrs by MTS assay; format: functional, cell-based; procedure, shortened: as §1
# [23] = test system: MDA-MB-231; experiment: Cytotoxicity against human MDA-MB-231 cells assessed as maximum inhibition of cell viability upto 198 uM incubated for 72 hrs by MTS assay relative to control; format: functional; conditions: up to 198 µM; procedure, shortened: as §2
# [24] = test system: HepG2; experiment: Cytotoxicity against human HepG2 cells assessed as maximum inhibition of cell viability upto 198 uM incubated for 72 hrs by MTS assay relative to control; format: functional; conditions: up to 198 µM; procedure, shortened: as §2
# [25] = test system: MIA PaCa-2; experiment: Cytotoxicity against human MIA PaCa-2 cells assessed as maximum inhibition of cell viability upto 198 uM incubated for 72 hrs by MTS assay relative to control; format: functional; conditions: up to 198 µM; procedure, shortened: as §2
# [26] = test system: K562; experiment: Cytotoxicity against human K562 cells assessed as maximum inhibition of cell viability upto 198 uM incubated for 72 hrs by MTS assay relative to control; format: functional; conditions: up to 198 µM; procedure, shortened: as §2
# [27] = test system: MOLT-4; experiment: Cytotoxicity against human MOLT-4 cells assessed as inhibition of cell viability incubated for 72 hrs by MTS assay; format: functional, cell-based; conditions: MOLT-4, 72 h; procedure, shortened: as §1
# [28] = test system: 5637; experiment: Cytotoxicity against human 5637 cells assessed as maximum inhibition of cell viability upto 198 uM incubated for 72 hrs by MTS assay relative to control; format: functional; conditions: up to 198 µM; procedure, shortened: as §2
# [29] = Cytotoxicity against human ACHN-luc2 cells assessed as maximum inhibition of cell viability upto 198 uM incubated for 72 hrs by MTS assay relative to control; format: functional; conditions: up to 198 µM; procedure, shortened: as §2
# [30] = test system: CAKI-2; experiment: Cytotoxicity against human CAKI-2 cells assessed as maximum inhibition of cell viability upto 198 uM incubated for 72 hrs by MTS assay relative to control; format: functional; conditions: up to 198 µM; procedure, shortened: as §2
# [31] = test system: MCF7; experiment: Cytotoxicity against human MCF7 cells assessed as inhibition of cell viability incubated for 72 hrs by MTS assay; format: functional, cell-based; conditions: MCF7, 72 h
# [32] = test system: KG-1; experiment: Cytotoxicity against human KG-1 cells assessed as maximum inhibition of cell viability upto 198 uM incubated for 72 hrs by MTS assay relative to control; format: functional; conditions: up to 198 µM; procedure, shortened: as §2
# [33] = test system: HepG2; experiment: Cytotoxicity against human HepG2 cells assessed as inhibition of cell viability incubated for 72 hrs by MTS assay; format: functional, cell-based; conditions: HepG2, 72 h; procedure, shortened: as §1
# [34] = test system: A498; experiment: Cytotoxicity against human A498 cells assessed as maximum inhibition of cell viability upto 198 uM incubated for 72 hrs by MTS assay relative to control; format: functional; conditions: up to 198 µM; procedure, shortened: as §2
structure (smiles),measurement,setting,value
C[C@H](NP(=S)(OC[C@@H]1C[C@@H](O)[C@H](n2cnc3c(N)ncnc32)O1)Oc1ccccc1)C(=O)OCc1ccccc1 (some centres undefined),IC50,[1],33.9 µM
same,Imax,[2],100%
same,IC50,[3],44.5 µM
same,IC50,[4],41.8 µM
same,IC50,[5],60 µM
same,IC50,[6],57.9 µM
same,IC50,[7],62.8 µM
same,Imax,[8],99%
same,IC50,[9],82.6 µM
same,IC50,[10],12.6 µM
same,IC50,[11],42.6 µM
same,IC50,[12],73.7 µM
same,Imax,[13],99%
same,IC50,[14],50.6 µM
same,Imax,[15],100%
same,Imax,[16],100%
same,IC50,[17],64.5 µM
same,Imax,[18],113%
same,IC50,[19],76 µM
same,Imax,[20],99%
same,Imax,[21],97%
same,IC50,[22],95.6 µM
same,Imax,[23],96%
same,Imax,[24],100%
same,Imax,[25],100%
same,Imax,[26],96%
same,IC50,[27],9.19 µM
same,Imax,[28],100%
same,Imax,[29],97%
same,Imax,[30],78%
same,IC50,[31],40.4 µM
same,Imax,[32],98%
same,IC50,[33],25.3 µM
same,Imax,[34],95%
